The values that follow come from ChEMBL document CHEMBL4041496, “Natural-Based Indirubins Display Potent Cytotoxicity toward Wild-Type and T315I-Resistant Leukemia Cell Lines” (J Nat Prod, 2016).

The subject of assay [1] is KCL-22. Put plainly: Cytotoxicity against human KCL22 cells assessed as cell viability at 1 uM after 48 hrs by MTS assay relative to control. The class given is functional. To be noted: for viability at 1 µM: Homo sapiens, KCL-22, 48 h, read-out: Activity. An outline of the steps: (§1)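 Single-concentration screen: KCL-22 cells, or KCL-22 cells expressing T315I mutant Bcr-Abl, grown in RPMI-1640 with 10% FBS. Cells were seeded at 10 000/well, held overnight at 37 °C in 5% CO2, then exposed to 1 μM compound for 48 h, with DMSO as vehicle control. Viability was read by MTS tetrazolium-to-formazan conversion, absorbance 490 nm, in triplicate.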
(Tetrazolium dyes change colour on reduction, which living cells bring about.)

The test system of assay [2] is KCL-22. Put plainly: Cytotoxicity against human KCL22 cells harboring ABL1 T315I mutant assessed as cell viability at 1 uM after 48 hrs by MTS assay relative to control. It counts as functional. To be noted: for viability at 1 µM: Homo sapiens, KCL-22, 48 h, read-out: Activity. An outline of the steps:
as §1

Assay [3] addresses Tyrosine-protein kinase ABL1 (Homo sapiens, UniProt P00519). Put plainly: Inhibition of recombinant ABL1 (unknown origin) after 120 mins in presence of [33P]ATP.
Assay [4] deals with Tyrosine-protein kinase ABL1 (Homo sapiens, UniProt P00519, T315I). Put plainly: Inhibition of recombinant ABL1 T315I mutant (unknown origin) after 120 mins in presence of [33P]ATP.
The next assay deals with T1, Aurora kinase A (Homo sapiens, UniProt O14965).
T1 sequence (O14965 whole entry): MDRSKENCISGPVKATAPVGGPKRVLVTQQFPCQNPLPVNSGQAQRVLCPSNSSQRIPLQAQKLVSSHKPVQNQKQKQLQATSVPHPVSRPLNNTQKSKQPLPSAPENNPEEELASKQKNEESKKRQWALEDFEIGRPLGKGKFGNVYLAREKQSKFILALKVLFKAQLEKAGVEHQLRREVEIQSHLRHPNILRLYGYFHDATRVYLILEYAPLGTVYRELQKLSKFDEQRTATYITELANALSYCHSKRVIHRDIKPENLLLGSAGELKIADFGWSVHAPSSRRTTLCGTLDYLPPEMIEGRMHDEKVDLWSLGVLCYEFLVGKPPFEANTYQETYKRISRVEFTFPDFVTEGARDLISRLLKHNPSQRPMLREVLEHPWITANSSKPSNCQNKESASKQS
In words: Inhibition of recombinant Aurora A (unknown origin) after 120 mins in presence of [33P]ATP.

In assay [5] the target is Proto-oncogene tyrosine-protein kinase Src (Homo sapiens, UniProt P12931). In words: Inhibition of recombinant c-Src (unknown origin) after 120 mins in presence of [33P]ATP.
Assay [6] has as its target Tyrosine-protein kinase JAK2 (Homo sapiens, UniProt O60674). In words: Inhibition of recombinant JAK2 (unknown origin) after 120 mins in presence of [33P]ATP.
Assay [7] has as its system KCL-22. Put plainly: Cytotoxicity against human KCL22 cells assessed as reduction in cell viability after 48 hrs by MTS assay. It counts as functional, cell-based.
The subject of assay [8] is KCL-22. Put plainly: Cytotoxicity against human KCL22 cells harboring ABL1 T315I mutant assessed as reduction in cell viability after 48 hrs by MTS assay. The class given is functional, cell-based. To be noted: KCL-22, 48 h.
The subject of assay [9] is KCL-22. Put plainly: Cytotoxicity against human KCL22 cells assessed as reduction in cell viability at 1 uM after 48 hrs by MTS assay. It counts as functional, cell-based. Put shortly:
as §1

The subject of assay [10] is KCL-22. In words: Cytotoxicity against human KCL22 cells harboring ABL1 T315I mutant assessed as reduction in cell viability at 1 uM after 48 hrs by MTS assay. The class given is functional, cell-based. An outline of the steps:
as §1

pIC50: −log10 of the molar value. Calls of active or inactive are those of the source. How the calls were made is not given here.

Sequence of Tyrosine-protein kinase JAK2 (O60674 whole entry): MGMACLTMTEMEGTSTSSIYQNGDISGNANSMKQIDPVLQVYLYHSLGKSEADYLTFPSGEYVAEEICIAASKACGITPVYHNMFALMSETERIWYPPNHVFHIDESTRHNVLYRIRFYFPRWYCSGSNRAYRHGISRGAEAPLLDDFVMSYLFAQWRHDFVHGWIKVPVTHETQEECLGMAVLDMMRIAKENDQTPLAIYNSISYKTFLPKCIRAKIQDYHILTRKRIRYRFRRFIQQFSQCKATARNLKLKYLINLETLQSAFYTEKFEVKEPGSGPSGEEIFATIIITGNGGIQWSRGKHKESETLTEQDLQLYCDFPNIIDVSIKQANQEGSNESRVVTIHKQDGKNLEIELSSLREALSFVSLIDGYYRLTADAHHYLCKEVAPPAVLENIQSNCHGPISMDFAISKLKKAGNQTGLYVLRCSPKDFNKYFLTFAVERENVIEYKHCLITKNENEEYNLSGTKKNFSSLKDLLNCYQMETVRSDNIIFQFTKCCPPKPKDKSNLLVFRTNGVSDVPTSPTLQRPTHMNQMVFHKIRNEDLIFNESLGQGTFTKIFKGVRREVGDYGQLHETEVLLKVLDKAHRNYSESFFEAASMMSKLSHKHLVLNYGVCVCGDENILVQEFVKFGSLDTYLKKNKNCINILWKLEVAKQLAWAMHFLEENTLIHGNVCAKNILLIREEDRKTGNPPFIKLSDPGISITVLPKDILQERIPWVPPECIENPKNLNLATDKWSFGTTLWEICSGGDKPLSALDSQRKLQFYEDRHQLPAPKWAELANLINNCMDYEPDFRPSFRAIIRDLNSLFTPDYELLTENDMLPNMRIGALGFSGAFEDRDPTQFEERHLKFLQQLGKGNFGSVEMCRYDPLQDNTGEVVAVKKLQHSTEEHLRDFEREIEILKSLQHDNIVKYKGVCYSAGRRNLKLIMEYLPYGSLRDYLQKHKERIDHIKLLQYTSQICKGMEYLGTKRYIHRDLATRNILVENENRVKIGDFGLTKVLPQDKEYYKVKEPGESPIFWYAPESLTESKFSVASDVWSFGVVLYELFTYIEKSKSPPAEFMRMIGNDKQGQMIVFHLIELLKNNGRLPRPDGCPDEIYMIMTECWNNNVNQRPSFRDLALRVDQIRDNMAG
Sequence of Proto-oncogene tyrosine-protein kinase Src (P12931 2-536 limits assumed): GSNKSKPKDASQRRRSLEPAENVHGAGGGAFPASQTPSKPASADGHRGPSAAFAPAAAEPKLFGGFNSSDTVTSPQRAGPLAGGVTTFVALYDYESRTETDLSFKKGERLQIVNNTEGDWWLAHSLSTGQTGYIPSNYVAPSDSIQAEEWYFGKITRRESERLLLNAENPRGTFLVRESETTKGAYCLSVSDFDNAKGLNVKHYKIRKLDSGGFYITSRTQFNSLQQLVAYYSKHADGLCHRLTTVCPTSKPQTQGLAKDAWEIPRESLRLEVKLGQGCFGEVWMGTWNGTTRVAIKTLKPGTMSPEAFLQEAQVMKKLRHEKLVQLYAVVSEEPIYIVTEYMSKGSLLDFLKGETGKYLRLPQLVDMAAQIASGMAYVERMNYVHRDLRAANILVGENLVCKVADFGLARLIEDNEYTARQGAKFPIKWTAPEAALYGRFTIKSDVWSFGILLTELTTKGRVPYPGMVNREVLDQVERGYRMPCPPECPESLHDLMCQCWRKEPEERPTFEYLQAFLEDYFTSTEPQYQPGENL

A word on the pIC50: it is the negative decadic logarithm of the IC50, by convention in mol/L. `O=C1Nc2cc(Br)ccc2/C1=C1/Nc2ccccc2/C1=N\OCCN1CCN(CCOCCO)CC1` [listing 1 of 2 here]: the Activity in the assay with KCL-22 [1] and with KCL-22 [2] was more than 50% throughout. The pIC50 in [3] was 7.47; in assay [4], 5.29; on Aurora kinase A, 7.83; in [5] it was 9.08; in assay [6], less than 5.00.
As for `CN1CCN(CCO/N=C2/C(=C3/C(=O)Nc4cc(Br)ccc43)Nc3ccccc32)CC1` [listing 1 of 2 here], the Activity is listed as less than 50% with KCL-22 [1] and more than 50% with KCL-22 [2]. Further, in the assay with KCL-22 [7] (Homo sapiens, KCL-22, 48 h), the pIC50 is 6.05.
For the molecule `O=C1Nc2cc(Br)ccc2/C1=C1/Nc2ccccc2/C1=N\OCCN1CCN(CCOCCO)CC1` [listing 2 of 2 here], the results for the viability at 1 µM in the assay with KCL-22 [1] and in the assay with KCL-22 [2] were more than 50% and less than 50%, respectively.
As to `COCCN1CCN(CCO/N=C2/C(=C3/C(=O)Nc4cc(Br)ccc43)Nc3ccccc32)CC1` [listing 1 of 2 here], the results for the viability at 1 µM in the assay with KCL-22 [1] and in the assay on KCL-22 [2] were more than 50% and less than 50%, respectively. In addition, the pIC50 in [3] was 5.46; in [4] it was less than 5.00; at Aurora kinase A, less than 5.00; in [5] it was 8.41; in [6], less than 5.00.
For `O=C1Nc2cc(Br)ccc2/C1=C1/Nc2ccccc2C1=O`, the viability at 1 µM with KCL-22 [1] and in the assay with KCL-22 [2] was more than 50% in each case.
As to `O=C1Nc2cc(Br)ccc2/C1=C1/Nc2ccccc2/C1=N\OCCN1CCCC1` [listing 1 of 2 here], the viability at 1 µM in the assay with KCL-22 [1] and with KCL-22 [2] was less than 50% in each case. In addition, the pIC50 was 5.23 in assay [4], 6.76 on Aurora kinase A, 8.66 in assay [5] and 5.36 in assay [6].
Regarding `CC(=O)c1ccc(NC(=O)O/N=C2/C(=C3/C(=O)Nc4cc(Br)ccc43)Nc3ccccc32)cc1`, the viability at 1 µM with KCL-22 [1] and in the assay on KCL-22 [2] was more than 50% throughout.
For the molecule `CN(CCO/N=C1/C(=C2/C(=O)Nc3cc(Br)ccc32)Nc2ccccc21)CC(O)CO` (configuration not stated) [listing 1 of 2 here], the viability at 1 µM in the assay on KCL-22 [1] and in the assay with KCL-22 [2] was less than 50% throughout. The pIC50 in assay [3] was 7.99; in assay [4], 6.71; in assay [5], 9.21; in assay [6] it was 6.23.
Regarding `O=C1Nc2cc(Br)ccc2/C1=C1/Nc2ccccc2/C1=N\O` [6BIO], the viability at 1 µM with KCL-22 [1] and in the assay on KCL-22 [2] was more than 50% in each case.
For `O=C1Nc2cc(Br)ccc2/C1=C1/Nc2ccccc2/C1=N\OCCN1CCNCC1` [listing 1 of 2 here], the viability at 1 µM in the assay with KCL-22 [1] and with KCL-22 [2] was less than 50% throughout. For the same molecule, the pIC50 was 6.48 in the assay on KCL-22 [7] (kcl-22); 6.37 with KCL-22 [8]; 9.06 in assay [3]; 8.03 in assay [4]; 8.15 at Aurora kinase A; more than 9.30 in assay [5]. In addition, in [6], the negative logarithm of the IC50 (pIC50) is 6.65.
Turning to `COCCN1CCN(CCO/N=C2/C(=C3/C(=O)Nc4cc(Br)ccc43)Nc3ccccc32)CC1` [listing 2 of 2 here], the Activity in the assay with KCL-22 [1] is reported as more than 50%; with KCL-22 [2], less than 50%. The pIC50 in [3] was 6.33; in [4], less than 5.00; at Aurora kinase A it was 6.48; in assay [5], 8.77; in assay [6], less than 5.00.
Consider `O=C(NC(Cl)(Cl)Cl)O/N=C1/C(=C2/C(=O)Nc3cc(Br)ccc32)Nc2ccccc21`, for which the viability at 1 µM in the assay on KCL-22 [1] and in the assay with KCL-22 [2] was more than 50% in each case.
Consider `CCCCCNC(=O)O/N=C1/C(=C2/C(=O)Nc3cc(Br)ccc32)Nc2ccccc21`, for which the viability at 1 µM with KCL-22 [1] and with KCL-22 [2] was more than 50% throughout.
For the molecule `CN1C(=O)/C(=C2\Nc3ccccc3\C2=N/O)c2ccc(Br)cc21`, the viability at 1 µM in the assay on KCL-22 [1] and in the assay with KCL-22 [2] was more than 50% each time.
Take `CC(=O)O/N=C1/C(=C2/C(=O)Nc3cc(Br)ccc32)Nc2ccccc21` [6-BROMOINDIRUBIN-3'-ACETOXIME]: the viability at 1 µM in the assay with KCL-22 [1] and in the assay on KCL-22 [2] was more than 50% in each case.
Turning to `CCN(CC)C(=O)O/N=C1/C(=C2/C(=O)Nc3cc(Br)ccc32)Nc2ccccc21`, the viability at 1 µM with KCL-22 [1] and in the assay on KCL-22 [2] was more than 50% throughout.
Consider `O=C1Nc2cc(Br)ccc2/C1=C1/Nc2ccccc2/C1=N\OCCN1CCN(CCO)CC1` [listing 1 of 2 here], for which the values for the Activity with KCL-22 [1] and in the assay on KCL-22 [2] were less than 50% and more than 50%, respectively. Also, the negative logarithm of the IC50 (pIC50) with KCL-22 [7] (Homo sapiens, KCL-22, 48 h) was 6.08.
Turning to `CN1CCN(CCO/N=C2/C(=C3/C(=O)Nc4cc(Br)ccc43)Nc3ccccc32)CC1` [listing 2 of 2 here], the viability at 1 µM with KCL-22 [1] was less than 50%; with KCL-22 [2], more than 50%. Also, the negative-log IC50 (pIC50) in the assay on KCL-22 [7] (kcl-22) was 6.30.
As to `CN(CCO/N=C1/C(=C2/C(=O)Nc3cc(Br)ccc32)Nc2ccccc21)CC(O)CO` (configuration not stated) [listing 2 of 2 here], the Activity in the assay with KCL-22 [1] and in the assay with KCL-22 [2] was less than 50% throughout. Also, the pIC50 was 8.14 in assay [3]; 6.75 in assay [4]; 8.01 on Aurora kinase A; more than 9.30 in assay [5]; 6.26 in [6].
Regarding `O=C1Nc2cc(Br)ccc2/C1=C1/Nc2ccccc2/C1=N\OCCN1CCCC1` [listing 2 of 2 here], the Activity in the assay with KCL-22 [1] and in the assay on KCL-22 [2] was less than 50% throughout. For the same molecule, the pIC50 in assay [3] is 6.97; in [4] it was 5.34; on Aurora kinase A it was 7.10; in [5], 8.31; in assay [6], 5.13.
As for `N#Cc1ccc(NC(=O)O/N=C2/C(=C3/C(=O)Nc4cc(Br)ccc43)Nc3ccccc32)cc1`, the viability at 1 µM in the assay with KCL-22 [1] and with KCL-22 [2] was more than 50% in each case.
Consider `O=C1Nc2cc(Br)ccc2/C1=C1/Nc2ccccc2/C1=N\OCC(O)CO` (configuration not stated), for which the figures for the viability at 1 µM in the assay on KCL-22 [1] and with KCL-22 [2] were less than 50% and more than 50%, respectively. In addition, the pIC50 in the assay on KCL-22 [7] (Homo sapiens, KCL-22, 48 h) is 6.12.
In the case of `O=C1Nc2cc(Br)ccc2/C1=C1/Nc2ccccc2/C1=N\OCCN1CCN(CCO)CC1` [listing 2 of 2 here], the viability at 1 µM in the assay on KCL-22 [1] and in the assay with KCL-22 [2] was more than 50% each time.
As for `O=C1Nc2cc(Br)ccc2/C1=C1/Nc2ccccc2/C1=N\OCCN1CCNCC1` [listing 2 of 2 here], the results for the Activity in the assay on KCL-22 [1] and in the assay on KCL-22 [2] were less than 50% and more than 50%, respectively. The pIC50 in the assay on KCL-22 [7] (kcl-22) is 6.11.
Turning to `O=C1Nc2c(Br)cccc2/C1=C1/Nc2ccc(/C=N/O)cc2C1=O`, the result in the assay on KCL-22 [9] and in the assay on KCL-22 [10] was inactive.
In the case of `CCN(CC)CCO/N=C1/C(=C2/C(=O)Nc3c(Br)cccc32)Nc2ccccc21`, the outcome in the assay with KCL-22 [9] and with KCL-22 [10] was inactive.
